Reference: ChEMBL document CHEMBL4229410, “Facile construction of fused benzimidazole-isoquinolinones that induce cell-cycle arrest and apoptosis in colorectal cancer cells” (Bioorg Med Chem, 2018)
Activity calls are given as the source filed them. The calls are words filed in the database; no cut-off is given here.

Experiments:
[1] = system: HT-29; experiment: Cell cycle arrest in human HT-29 cells assessed as accumulation at G1-phase at 50 uM after 48 hrs by propidium iodide staining based flow cytometry (reference value: 41.86%); assay type: functional
[2] = system: HT-29; experiment: Down regulation of CDK1 expression in human HT-29 cells after 48 hrs by Western blot analysis; assay type: functional, cell-based
How it was run: (§1)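 HT29 or SW620 cells were treated at 0, 25, 50 and 75 μM for 48 h and lysed in RIPA with protease and phosphatase inhibitors. Protein was quantified by BCA. 50 μg lysate was run on 8–15% SDS-PAGE and transferred to PVDF. Blocking was 5% BSA/TBST for 2 h; primary antibodies were applied overnight at 4 °C, then HRP secondary 1 h at room temperature.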

[3] = system: HT-29; experiment: Upregulation of p21 expression in human HT-29 cells after 48 hrs by Western blot analysis; assay type: functional, cell-based
[4] = system: SW-620; experiment: Induction of apoptosis in human SW620 cells assessed as live cells at 25 uM after 48 hrs by Annexin-V-FITC/propidium iodide staining based flow cytometry (reference value: 97.5%); assay type: functional
[5] = system: HT-29; experiment: Induction of apoptosis in human HT-29 cells assessed as early apoptotic cells at 25 uM after 48 hrs by Annexin-V-FITC/propidium iodide staining based flow cytometry (reference value: 1%); assay type: functional
[6] = system: HT-29; experiment: Induction of apoptosis in human HT-29 cells assessed as late apoptotic cells at 25 uM after 48 hrs by Annexin-V-FITC/propidium iodide staining based flow cytometry (reference value: 4.1%); assay type: functional
[7] = system: SW-620; experiment: Induction of apoptosis in human SW620 cells assessed as late apoptotic cells at 75 uM after 48 hrs by Annexin-V-FITC/propidium iodide staining based flow cytometry (reference value: 1.2%); assay type: functional
[8] = system: HT-29; experiment: Induction of apoptosis in human HT-29 cells assessed as live cells at 75 uM after 48 hrs by Annexin-V-FITC/propidium iodide staining based flow cytometry (reference value: 93.2%); assay type: functional
[9] = system: HT-29; experiment: Induction of apoptosis in human HT-29 cells after 48 hrs by Annexin-V-FITC/propidium iodide staining based flow cytometry; assay type: functional, cell-based
[10] = system: SW-620; experiment: Induction of apoptosis in human SW620 cells assessed as reduction in MCL1 expression after 48 hrs by Western blot analysis; assay type: functional, cell-based
[11] = system: HT-29; experiment: Induction of apoptosis in human HT-29 cells assessed as reduction in BCL2 expression after 48 hrs by Western blot analysis; assay type: functional, cell-based; how it was run: as §1
[12] = system: HT-29; experiment: Inhibition of PI3K in human HT-29 cells assessed as reduction in AKT phosphorylation at S473 residue up to 75 uM after 48 hrs by Western blot analysis; assay type: cell-based
[13] = target: Serine/threonine-protein kinase mTOR (Homo sapiens) (UniProt P42345); experiment: Inhibition of mTOR in human SW620 cells assessed as reduction in 4EBP1 phosphorylation up to 75 uM after 48 hrs by Western blot analysis; assay type: cell-based
[14] = system: Tyrosine-protein kinase ABL1 (Homo sapiens), P00519 [E255K]; experiment: Inhibition of human phosphorylated ABL1 E255K mutant (S229 to K512 residues) expressed in mammalian expression system assessed as residual activity at 5 uM by KINOMEscan assay relative to control
[15] = target: Tyrosine-protein kinase ABL1 (Homo sapiens, UniProt P00519); experiment: Inhibition of human phosphorylated ABL1 (S229 to K512 residues) expressed in mammalian expression system assessed as residual activity at 5 uM by KINOMEscan assay relative to control
[16] = target: Inhibitor of nuclear factor kappa-B kinase subunit beta (Homo sapiens) (UniProt O14920); experiment: Inhibition of full length human IKKbeta (M1 to S756 residues) expressed in mammalian expression system assessed as residual activity at 5 uM by KINOMEscan assay relative to control
[17] = target: Mitogen-activated protein kinase 9 (Homo sapiens, UniProt P45984); experiment: Inhibition of full length human JNK2 (M1 to Q382 residues) expressed in mammalian expression system assessed as residual activity at 5 uM by KINOMEscan assay relative to control
[18] = system: Mast/stem cell growth factor receptor Kit (Homo sapiens), P10721 [D816V]; experiment: Inhibition of human KIT (I571 to D952 residues) D816V mutant expressed in bacterial expression system assessed as residual activity at 5 uM by KINOMEscan assay relative to control
[19] = target: Mitogen-activated protein kinase 14 (Homo sapiens, UniProt Q16539); experiment: Inhibition of full length human p38alpha (M1 to S360 residues) expressed in bacterial expression system assessed as residual activity at 5 uM by KINOMEscan assay relative to control
[20] = target: Mitogen-activated protein kinase 11 (Homo sapiens, UniProt Q15759); experiment: Inhibition of full length human p38beta (M1 to Q364 residues) expressed in bacterial expression system assessed as residual activity at 5 uM by KINOMEscan assay relative to control
[21] = target: Atypical kinase COQ8A, mitochondrial (Homo sapiens, UniProt Q8NI60); experiment: Binding affinity to full length human ADCK3 (M280 to Q647 residues) expressed in bacterial expression system by KINOMEscan assay
[22] = target: Serine/threonine-protein kinase B-raf (Homo sapiens, UniProt P15056); experiment: Binding affinity to human BRAF (S429 to E741 residues) expressed in mammalian expression system by KINOMEscan assay
[23] = target: Casein kinase I isoform gamma-2 (Homo sapiens, UniProt P78368); experiment: Binding affinity to full length human CSNK1G2 (M1 to K415 residues) expressed in bacterial expression system by KINOMEscan assay
[24] = target: Fibroblast growth factor receptor 3 (Homo sapiens, UniProt P22607); experiment: Binding affinity to partial length human FGFR3 (R442 to S771 residues) expressed in bacterial expression system by KINOMEscan assay
[25] = target: MAP kinase-activated protein kinase 2 (Homo sapiens, UniProt P49137); experiment: Binding affinity to human MAPKAPK2 (V48 to D345 residues) expressed in bacterial expression system by KINOMEscan assay
[26] = target: Platelet-derived growth factor receptor beta (Homo sapiens, UniProt P09619); experiment: Binding affinity to human PDGFRB (V582 to Y1009 residues) expressed in bacterial expression system by KINOMEscan assay
[27] = target: Protein kinase C epsilon type (Homo sapiens, UniProt Q02156); experiment: Binding affinity to human PRKCE (A378 to P737 residues) expressed in mammalian expression system by KINOMEscan assay
[28] = target: Ribosomal protein S6 kinase alpha-3 (Homo sapiens, UniProt P51812); experiment: Binding affinity to human N-terminal RSK2 kinase domain 1 (M1 to D394 residues) expressed in mammalian expression system by KINOMEscan assay
[29] = target: NUAK family SNF1-like kinase 2 (Homo sapiens, UniProt Q9H093); experiment: Binding affinity to human SNARK (P22 to A333 residues) expressed in mammalian expression system by KINOMEscan assay
[30] = target: Serine/threonine-protein kinase 32C (Homo sapiens, UniProt Q86UX6); experiment: Binding affinity to human YANK3 (M68 to G486 residues) expressed in bacterial expression system by KINOMEscan assay
Chain of Serine/threonine-protein kinase 32C (Q86UX6 whole entry, the tested form may be a part): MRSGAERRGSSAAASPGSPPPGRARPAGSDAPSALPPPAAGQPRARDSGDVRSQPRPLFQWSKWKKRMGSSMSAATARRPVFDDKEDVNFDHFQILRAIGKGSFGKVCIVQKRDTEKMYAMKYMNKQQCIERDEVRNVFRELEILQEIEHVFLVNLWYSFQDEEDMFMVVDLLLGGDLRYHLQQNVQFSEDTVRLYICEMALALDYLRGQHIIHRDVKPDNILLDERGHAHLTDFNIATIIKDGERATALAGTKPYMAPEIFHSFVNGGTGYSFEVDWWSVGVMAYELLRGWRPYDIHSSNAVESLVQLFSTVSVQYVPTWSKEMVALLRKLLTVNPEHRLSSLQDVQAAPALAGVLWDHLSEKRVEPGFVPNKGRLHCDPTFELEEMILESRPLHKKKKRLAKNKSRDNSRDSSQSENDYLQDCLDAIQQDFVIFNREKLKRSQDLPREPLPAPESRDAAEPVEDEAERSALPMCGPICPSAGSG

Chain of Atypical kinase COQ8A, mitochondrial (Q8NI60 whole entry, the tested form may be a part): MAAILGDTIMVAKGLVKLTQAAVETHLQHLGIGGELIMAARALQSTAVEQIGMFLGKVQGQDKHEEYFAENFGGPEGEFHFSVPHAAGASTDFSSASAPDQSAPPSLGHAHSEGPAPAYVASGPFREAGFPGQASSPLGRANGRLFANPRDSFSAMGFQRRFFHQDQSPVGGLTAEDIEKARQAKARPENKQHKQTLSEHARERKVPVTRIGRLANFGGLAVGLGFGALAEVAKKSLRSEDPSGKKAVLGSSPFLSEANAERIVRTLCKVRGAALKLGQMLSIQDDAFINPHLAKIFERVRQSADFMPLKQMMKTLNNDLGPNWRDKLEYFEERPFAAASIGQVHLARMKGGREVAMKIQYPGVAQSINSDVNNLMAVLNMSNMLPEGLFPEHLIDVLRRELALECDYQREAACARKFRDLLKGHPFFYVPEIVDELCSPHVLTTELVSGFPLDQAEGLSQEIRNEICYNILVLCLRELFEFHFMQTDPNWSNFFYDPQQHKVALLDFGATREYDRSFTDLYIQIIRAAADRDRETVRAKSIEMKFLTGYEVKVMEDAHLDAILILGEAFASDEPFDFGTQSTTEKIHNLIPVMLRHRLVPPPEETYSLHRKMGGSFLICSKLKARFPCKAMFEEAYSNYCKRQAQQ
Chain of NUAK family SNF1-like kinase 2 (Q9H093 whole entry, the tested form may be a part): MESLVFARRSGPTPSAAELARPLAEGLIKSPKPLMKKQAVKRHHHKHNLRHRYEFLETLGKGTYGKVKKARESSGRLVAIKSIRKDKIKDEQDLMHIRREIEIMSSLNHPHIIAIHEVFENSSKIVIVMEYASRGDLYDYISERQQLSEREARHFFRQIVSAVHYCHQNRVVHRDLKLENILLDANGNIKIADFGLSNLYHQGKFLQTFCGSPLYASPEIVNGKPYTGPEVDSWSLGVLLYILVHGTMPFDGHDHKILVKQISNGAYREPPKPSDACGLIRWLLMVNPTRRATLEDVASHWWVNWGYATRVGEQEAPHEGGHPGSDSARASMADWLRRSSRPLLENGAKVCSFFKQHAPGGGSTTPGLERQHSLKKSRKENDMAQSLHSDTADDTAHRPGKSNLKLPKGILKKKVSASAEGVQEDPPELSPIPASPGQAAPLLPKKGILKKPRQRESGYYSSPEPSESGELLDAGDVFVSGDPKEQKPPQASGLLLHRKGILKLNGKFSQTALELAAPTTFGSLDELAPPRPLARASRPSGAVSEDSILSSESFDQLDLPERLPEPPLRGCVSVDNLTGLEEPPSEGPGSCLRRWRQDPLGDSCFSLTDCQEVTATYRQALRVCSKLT
Chain of Inhibitor of nuclear factor kappa-B kinase subunit beta (Homo sapiens) (O14920 whole entry, the tested form may be a part): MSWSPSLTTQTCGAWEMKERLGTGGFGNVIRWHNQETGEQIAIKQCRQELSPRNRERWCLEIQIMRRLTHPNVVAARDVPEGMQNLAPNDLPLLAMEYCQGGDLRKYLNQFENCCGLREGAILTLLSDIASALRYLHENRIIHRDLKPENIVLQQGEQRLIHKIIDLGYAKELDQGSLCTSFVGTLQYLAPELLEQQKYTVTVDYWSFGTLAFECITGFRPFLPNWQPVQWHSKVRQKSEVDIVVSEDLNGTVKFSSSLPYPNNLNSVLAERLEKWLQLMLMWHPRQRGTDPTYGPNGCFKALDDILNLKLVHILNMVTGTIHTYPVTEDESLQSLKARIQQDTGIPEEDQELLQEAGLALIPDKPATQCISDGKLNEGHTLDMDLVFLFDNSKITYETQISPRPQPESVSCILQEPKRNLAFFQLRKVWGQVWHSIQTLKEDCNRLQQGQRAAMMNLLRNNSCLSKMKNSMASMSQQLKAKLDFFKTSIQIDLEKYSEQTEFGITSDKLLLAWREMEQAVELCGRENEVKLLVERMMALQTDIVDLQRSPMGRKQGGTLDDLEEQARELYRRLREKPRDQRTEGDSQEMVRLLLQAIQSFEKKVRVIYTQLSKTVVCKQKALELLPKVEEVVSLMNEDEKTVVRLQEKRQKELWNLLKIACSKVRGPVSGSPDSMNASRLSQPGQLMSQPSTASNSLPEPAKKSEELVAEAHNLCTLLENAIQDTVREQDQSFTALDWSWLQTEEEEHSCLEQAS
Chain of Mitogen-activated protein kinase 14 (Q16539 whole entry, the tested form may be a part): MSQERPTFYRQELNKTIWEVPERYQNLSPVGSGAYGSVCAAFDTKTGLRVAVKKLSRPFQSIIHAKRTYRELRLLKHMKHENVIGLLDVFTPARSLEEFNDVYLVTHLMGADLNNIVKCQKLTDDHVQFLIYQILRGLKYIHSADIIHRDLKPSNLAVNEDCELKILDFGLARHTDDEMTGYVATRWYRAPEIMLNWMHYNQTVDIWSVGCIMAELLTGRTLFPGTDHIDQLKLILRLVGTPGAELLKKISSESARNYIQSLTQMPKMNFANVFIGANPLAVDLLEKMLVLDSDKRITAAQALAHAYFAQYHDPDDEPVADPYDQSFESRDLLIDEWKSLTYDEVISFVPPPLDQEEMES
Chain of Mast/stem cell growth factor receptor Kit (Homo sapiens), P10721 [D816V] (P10721 whole entry D816V, the tested form may be a part): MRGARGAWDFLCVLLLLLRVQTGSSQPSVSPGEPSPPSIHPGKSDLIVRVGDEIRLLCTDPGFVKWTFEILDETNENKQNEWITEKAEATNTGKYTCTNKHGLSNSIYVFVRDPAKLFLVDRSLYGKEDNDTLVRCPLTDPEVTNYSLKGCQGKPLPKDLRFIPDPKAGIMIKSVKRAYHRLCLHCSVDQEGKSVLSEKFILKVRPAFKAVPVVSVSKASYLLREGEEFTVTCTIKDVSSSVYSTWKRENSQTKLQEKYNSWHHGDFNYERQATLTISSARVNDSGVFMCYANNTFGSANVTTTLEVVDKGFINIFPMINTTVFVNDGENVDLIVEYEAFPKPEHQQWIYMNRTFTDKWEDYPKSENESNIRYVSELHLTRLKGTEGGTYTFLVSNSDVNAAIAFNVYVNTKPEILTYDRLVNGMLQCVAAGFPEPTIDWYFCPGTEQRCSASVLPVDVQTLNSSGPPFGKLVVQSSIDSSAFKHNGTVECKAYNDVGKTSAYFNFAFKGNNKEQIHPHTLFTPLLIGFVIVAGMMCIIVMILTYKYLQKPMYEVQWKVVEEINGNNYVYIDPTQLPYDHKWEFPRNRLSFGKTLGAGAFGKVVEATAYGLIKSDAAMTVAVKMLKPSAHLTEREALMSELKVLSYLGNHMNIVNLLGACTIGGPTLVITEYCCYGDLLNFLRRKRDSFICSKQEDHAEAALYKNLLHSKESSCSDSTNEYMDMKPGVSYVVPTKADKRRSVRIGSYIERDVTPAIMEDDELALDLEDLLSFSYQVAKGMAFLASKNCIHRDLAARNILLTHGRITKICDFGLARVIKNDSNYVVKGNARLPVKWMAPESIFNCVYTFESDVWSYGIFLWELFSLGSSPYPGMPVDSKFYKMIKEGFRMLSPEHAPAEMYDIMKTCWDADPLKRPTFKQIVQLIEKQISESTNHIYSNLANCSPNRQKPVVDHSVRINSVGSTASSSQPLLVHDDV
Chain of Fibroblast growth factor receptor 3 (P22607 whole entry, the tested form may be a part): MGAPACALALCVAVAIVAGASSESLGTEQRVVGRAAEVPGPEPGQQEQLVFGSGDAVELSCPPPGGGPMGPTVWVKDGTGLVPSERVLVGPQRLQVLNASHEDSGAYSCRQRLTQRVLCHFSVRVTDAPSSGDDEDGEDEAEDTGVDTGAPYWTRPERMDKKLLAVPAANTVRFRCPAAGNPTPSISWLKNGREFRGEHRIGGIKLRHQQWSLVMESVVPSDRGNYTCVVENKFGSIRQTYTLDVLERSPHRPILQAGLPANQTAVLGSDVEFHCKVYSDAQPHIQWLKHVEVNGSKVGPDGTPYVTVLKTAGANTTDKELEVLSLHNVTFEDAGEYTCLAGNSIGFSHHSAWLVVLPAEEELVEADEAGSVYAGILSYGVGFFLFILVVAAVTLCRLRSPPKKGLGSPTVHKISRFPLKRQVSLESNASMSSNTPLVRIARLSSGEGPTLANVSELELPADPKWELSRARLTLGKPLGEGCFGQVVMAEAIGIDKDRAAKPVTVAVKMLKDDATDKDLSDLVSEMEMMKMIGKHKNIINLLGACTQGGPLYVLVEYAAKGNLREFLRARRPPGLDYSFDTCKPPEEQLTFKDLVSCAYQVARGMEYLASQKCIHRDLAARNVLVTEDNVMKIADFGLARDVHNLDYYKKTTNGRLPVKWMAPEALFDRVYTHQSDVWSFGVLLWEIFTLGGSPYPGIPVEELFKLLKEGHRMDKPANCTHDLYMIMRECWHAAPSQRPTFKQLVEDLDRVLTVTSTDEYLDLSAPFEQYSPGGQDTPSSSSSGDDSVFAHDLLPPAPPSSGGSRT
Chain of Mitogen-activated protein kinase 11 (Q15759 whole entry, the tested form may be a part): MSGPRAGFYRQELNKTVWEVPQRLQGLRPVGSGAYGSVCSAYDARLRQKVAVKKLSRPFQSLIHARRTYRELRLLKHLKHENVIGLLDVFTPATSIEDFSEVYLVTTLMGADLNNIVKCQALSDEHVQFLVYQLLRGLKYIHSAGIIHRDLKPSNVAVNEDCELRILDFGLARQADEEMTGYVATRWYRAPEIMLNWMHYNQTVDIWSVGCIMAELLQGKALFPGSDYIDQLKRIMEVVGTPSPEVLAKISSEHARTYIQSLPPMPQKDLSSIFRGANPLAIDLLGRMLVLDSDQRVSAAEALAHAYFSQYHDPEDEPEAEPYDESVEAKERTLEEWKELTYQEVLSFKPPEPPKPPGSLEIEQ

With CC(C)CN(C(=O)c1cccnc1)c1c2ccccc2c(=O)n2c1[nH]c1ccccc12 the Activity [1] was 42.2%, the Activity [2] was “Dose-dependent effect” and the Activity [3] was “Dose-dependent effect”. For the same compound, the Activity [4] was 92.1%, the Activity [5] was 0.9% and the Activity [6] was 8%. The Activity [7] was 19.6%, the Activity [8] was 49.8% and the Activity [9] was “Dose-dependent effect”. The Activity [10] was “Dose-dependent effect”, the Activity [11] was “Dose-dependent effect” and the inhibition [12] was “Active”. The inhibition [13] was “Active”, the Activity [14] was 69% and the Activity [15] was 85%. For the same compound, the Activity [16] was 93%, the Activity [17] was 96% and the Activity [18] was 100%. The Activity [19] was 100%, the Activity [20] was 100% and the Kd [21] was ≥ 5 µM. For the same compound, the Kd [22] was ≥ 5 µM, the Kd [23] was ≥ 5 µM and the Kd [24] was ≥ 5 µM. The Kd [25] was ≥ 5 µM, the Kd [26] was ≥ 5 µM and the Kd [27] was ≥ 5 µM. For the same compound, the Kd [28] was ≥ 5 µM, the Kd [29] was ≥ 5 µM and the Kd [30] was ≥ 5 µM.
